Data reported in ChEMBL document CHEMBL1156077, “Piperazinyl-glutamate-pyrimidines as potent P2Y12 antagonists for inhibition of platelet aggregation” (Bioorg Med Chem Lett, 2009).

Legend:
[1] = biological target: T1, P2Y purinoceptor 12 (Homo sapiens, UniProt Q9H244); assay: Binding affinity at human recombinant P2Y12 receptor expressed in CHO cells by radioligand binding assay; type: cell-based
Summary of the method: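 Washed membranes from CHO cells transfected with synthetic human P2Y12 gene. Compounds as 7-point threefold dilutions, triplicate, 1 h at room temperature. Nonspecific binding defined with 300 nM 2-MeSADP. Filtered, washed with ice-cold Tris pH 7.4. Single-site fit; IC50 converted to Ki by Cheng–Prusoff, geometric mean of n≥2.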

[2] = biological target: T1, P2Y purinoceptor 12; assay: Ratio of compound IC50 to thienopyrimidine IC50 for P2Y12 receptor in human platelet rich plasma assessed as inhibition of ADP-induced platelet aggregation by light transmission aggregometry
Summary of the method: (§1)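 Human platelet-rich plasma was pre-incubated 5 min at 37 °C with compound across seven concentrations (10 down to 0.156). Aggregation was started with ADP (20, final) and followed by light transmission at 626 nm for 15 min at 37 °C. Duplicate concentration-response data were read at the 15-min end-point. IC50 was divided by the IC50 of the thienopyrimidine reference run on the same plate.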

[3] = biological target: T1, P2Y purinoceptor 12; assay: Ratio of compound IC50 to AZD-6140 IC50 for P2Y12 receptor in human platelet rich plasma assessed as inhibition of ADP-induced platelet aggregation by light transmission aggregometry
Summary of the method: as §1, with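 “AZD-6140” for “the thienopyrimidine reference”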

[4] = Selectivity for human P2Y12 receptor over P2Y13
[5] = Selectivity for human P2Y12 receptor over P2Y1

T1 sequence (Q9H244 whole entry): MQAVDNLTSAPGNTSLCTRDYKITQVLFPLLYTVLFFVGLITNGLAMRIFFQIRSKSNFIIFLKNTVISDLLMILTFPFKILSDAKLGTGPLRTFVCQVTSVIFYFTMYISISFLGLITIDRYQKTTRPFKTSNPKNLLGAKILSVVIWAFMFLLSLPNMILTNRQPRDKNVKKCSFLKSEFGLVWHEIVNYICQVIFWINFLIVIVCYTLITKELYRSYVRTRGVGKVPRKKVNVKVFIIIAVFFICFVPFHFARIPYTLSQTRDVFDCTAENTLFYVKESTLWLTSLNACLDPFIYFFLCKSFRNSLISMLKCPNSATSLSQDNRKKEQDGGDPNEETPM

| Ki [1] | Ratio IC50 [2] | Ratio IC50 [3] | fold change (FC) [4] | fold change (FC) [5] | Structure (SMILES) |
| --- | --- | --- | --- | --- | --- |
| 2.8 nM | 0.1 | 0.4 | > 340 | > 340 | CCCCCOC(=O)N1CCN(C(=O)[C@H](CCC(=O)O)NC(=O)c2cc(N3CCC(CCN(C)C)CC3)nc(-c3ccccc3)n2)CC1 |
| 1.2 nM | 1 | 3.4 | > 340 | > 340 | CCCCCOC(=O)N1CCN(C(=O)[C@H](CCC(=O)O)NC(=O)c2cc(N3CC(OCC)C3)nc(-c3ccccc3)n2)CC1 |
| 6.8 nM | 0.8 | 3.5 | > 340 | > 340 | CCCCCOC(=O)N1CCN(C(=O)[C@H](CCC(=O)O)NC(=O)c2nc(-c3ccccc3)cc(N3CCN(CC(=O)N(C)C)CC3)n2)CC1 |
| 9.4 nM | 0.9 | 3.5 | > 340 | > 340 | CCCCCOC(=O)N1CCN(C(=O)[C@H](CCC(=O)O)NC(=O)c2cc(NC3CCN(C(C)C)CC3)nc(-c3ccccc3)n2)CC1 |
| 3.6 nM | 0.5 | 1.8 | > 340 | > 340 | CCCCCOC(=O)N1CCN(C(=O)[C@H](CCC(=O)O)NC(=O)c2nc(-c3ccccc3)cc(N3CCC(C(=O)N4CCCC4)CC3)n2)CC1 |
| 2.5 nM | 0.1 | 0.3 | > 340 | > 340 | CCCCCOC(=O)N1CCN(C(=O)[C@H](CCC(=O)O)NC(=O)c2cc(N3CCC(C(=O)N(C)C)CC3)nc(-c3ccccc3)n2)CC1 |
| 22 nM | 1.1 | 6 | > 340 | > 340 | CCCCCOC(=O)N1CCN(C(=O)[C@H](CCC(=O)O)NC(=O)c2nc(-c3ccccc3)cc(N3CCNCC3)n2)CC1 |
| 2 nM | 0.3 | 1.4 | > 340 | > 340 | CCCCCOC(=O)N1CCN(C(=O)[C@H](CCC(=O)O)NC(=O)c2cc(N3CCNCC3)nc(-c3ccccc3)n2)CC1 |
| 4.3 nM | 0.3 | 1.2 | > 340 | > 340 | CCCCCOC(=O)N1CCN(C(=O)[C@H](CCC(=O)O)NC(=O)c2cc(N3CCC(COCCOC)CC3)nc(-c3ccccc3)n2)CC1 |
| 0.9 nM | 0.2 | 1.2 | > 340 | > 340 | CCCCCOC(=O)N1CCN(C(=O)[C@H](CCC(=O)O)NC(=O)c2cc(N3CCC(CC(=O)NC)CC3)nc(-c3ccccc3)n2)CC1 |
| 5.9 nM | 0.8 | 3.9 | > 340 | > 340 | CCCCCOC(=O)N1CCN(C(=O)[C@H](CCC(=O)O)NC(=O)c2nc(-c3ccccc3)cc(N3CCC(N4CCOCC4)CC3)n2)CC1 |
| 0.7 nM | 0.08 | 0.4 | > 340 | > 340 | CCCCOC(=O)N1CCN(C(=O)[C@H](CCC(=O)O)NC(=O)c2cc(N3CCC(C(=O)N4CCCC4)CC3)nc(-c3ccccc3)n2)CC1 |
| 1.3 nM | 0.2 | 1.1 | > 340 | > 340 | CCCCOC(=O)N1CCN(C(=O)[C@H](CCC(=O)O)NC(=O)c2cc(N3CCC(C(=O)N(C)C)CC3)nc(-c3ccccc3)n2)CC1 |
| 3.5 nM | 0.4 | 1.9 | > 340 | > 340 | CCCCCOC(=O)N1CCN(C(=O)[C@H](CCC(=O)O)NC(=O)c2nc(-c3ccccc3)cc(N3CCC(C(N)=O)CC3)n2)CC1 |
| 3.7 nM | 0.3 | 1 | > 340 | > 340 | CCCCCOC(=O)N1CCN(C(=O)[C@H](CCC(=O)O)NC(=O)c2cc(N3CCN(C(C)=O)CC3)nc(-c3ccccc3)n2)CC1 |
| 2.5 nM | 0.8 | 4.6 | > 340 | > 340 | CCCCCOC(=O)N1CCN(C(=O)[C@H](CCC(=O)O)NC(=O)c2cc(N3CC(O)C3)nc(-c3ccccc3)n2)CC1 |
| 2 nM | 0.5 | 2.1 | > 340 | > 340 | CCCCOC(=O)N1CCN(C(=O)[C@H](CCC(=O)O)NC(=O)c2cc(N3CCC(CCOC)CC3)nc(-c3ccccc3)n2)CC1 |
| 2.1 nM | 0.1 | 0.5 | > 340 | > 340 | CCCCCOC(=O)N1CCN(C(=O)[C@H](CCC(=O)O)NC(=O)c2cc(N3CCC(CCN4CCCC4)CC3)nc(-c3ccccc3)n2)CC1 |
| 27 nM | 2.4 | 17 | > 340 | > 340 | CCCCCOC(=O)N1CCN(C(=O)[C@H](CCC(=O)O)NC(=O)c2cc(OCCN(CC)CC)nc(-c3ccccc3)n2)CC1 |
| 0.61 nM | 0.2 | 0.8 | > 340 | > 340 | CCCCCOC(=O)N1CCN(C(=O)[C@H](CCC(=O)O)NC(=O)c2cc(N3CCC(CN(CC)CC)CC3)nc(-c3ccccc3)n2)CC1 |
| 12 nM | 0.8 | 4.4 | > 340 | > 340 | CCCCCOC(=O)N1CCN(C(=O)[C@H](CCC(=O)O)NC(=O)c2nc(OCC3CCN(C)CC3)cc(-c3ccccc3)n2)CC1 |
| 11 nM | 0.4 | 1 | > 340 | > 340 | CCCCCOC(=O)N1CCN(C(=O)[C@H](CCC(=O)O)NC(=O)c2nc(-c3ccccc3)cc(N3CCC(CNC)CC3)n2)CC1 |
| 5.8 nM | 1 | 4.7 | > 340 | > 340 | CCCCCOC(=O)N1CCN(C(=O)[C@H](CCC(=O)O)NC(=O)c2nc(-c3ccccc3)cc(N3CCN(C(N)=O)CC3)n2)CC1 |
| 10.2 nM | 1.3 | 5.4 | > 340 | > 340 | CCCCCOC(=O)N1CCN(C(=O)[C@H](CCC(=O)O)NC(=O)c2cc(N3CCC(CCOC)CC3)nc(-c3ccccc3)n2)CC1 |
| 2.7 nM | 0.1 | 0.4 | > 340 | > 340 | CCCCCOC(=O)N1CCN(C(=O)[C@H](CCC(=O)O)NC(=O)c2cc(N3CCC(CCN)CC3)nc(-c3ccccc3)n2)CC1 |
| 8.4 nM | 0.6 | 3.1 | > 340 | > 340 | CCCCCOC(=O)N1CCN(C(=O)[C@H](CCC(=O)O)NC(=O)c2nc(-c3ccccc3)cc(N3CCC(N)CC3)n2)CC1 |
| 1.2 nM | 1.2 | 8.8 | > 340 | > 340 | CCCCCOC(=O)N1CCN(C(=O)[C@H](CCC(=O)O)NC(=O)c2cc(OCCOC)nc(-c3ccccc3)n2)CC1 |
| 5 nM | 0.5 | 1.6 | > 340 | > 340 | CCCCCOC(=O)N1CCN(C(=O)[C@H](CCC(=O)O)NC(=O)c2cc(N3CCC(OC)CC3)nc(-c3ccccc3)n2)CC1 |
